Measured values gathered from unrelated publications.
Protocols differ between the studies behind these lines. Values after ≈ are worked out from the molar mass of the structure shown.

| SMILES | target or system | assay | system | setting | endpoint | result |
| --- | --- | --- | --- | --- | --- | --- |
| COC(=O)COc1ccc(NC(=O)C2(c3cccc(C)c3)CC2)cc1 | U-937 | cell growth or viability, ATP luminescence | – | 72 h | GI50 | > 200 µM |
| Cc1cc(=O)oc2ccc(-c3cc(-c4cccc(Cl)c4)nc(N)n3)c(O)c12 | KB | cell growth or viability, MTT | – | 8 µg/mL, 72 h | inhibition | 5% |
| COC(=O)COc1ccc(NC(=O)C2(c3ccc(Cl)c(Cl)c3)CC2)cc1 | U-937 | cell growth or viability, ATP luminescence | – | 72 h | GI50 | 3 µM |
| C[C@@H](c1ncncc1F)[C@](O)(Cn1cncn1)c1ccc(F)cc1F | Acanthamoeba quina | parasite growth, resazurin | – | 7 days | IC50 | 24.1 µM |
| CCCCCCCCCCCCN1CCN(CC(O)(Cn2cncn2)c2ccc(F)cc2F)CC1 (centres unmarked) | Pichia kudriavzevii | microbial growth, broth dilution | ATCC6258 | 48 h | MIC | 0.48 µg/mL (≈ 0.976 µM) |
| COC(=O)COc1ccc(NC(=O)C2(c3ccccc3)CC2)cc1 | U-937 | cell growth or viability, ATP luminescence | – | 72 h | GI50 | 4.2 µM |
| C[C@@H]1[C@H](O)[C@@H](C)/C=C/C=C/C=C/C=C/C=C/C=C/C=C/[C@H](O[C@@H]2O[C@H](C)[C@@H](O)[C@H](N)[C@@H]2O)C[C@@H]2O[C@](O)(C[C@@H](O)C[C@@H](O)[C@H](O)CC[C@@H](O)C[C@@H](O)CC(=O)O[C@H]1C)C[C@H](O)[C@H]2C(=O)O | Pichia kudriavzevii | microbial growth | ATCC6258 | – | IC50 | 0.54 µg/mL |
| COC(=O)COc1ccc(NC(=O)C2(c3ccc(Cl)cc3)CC2)cc1 | U-937 | cell growth or viability, ATP luminescence | – | 72 h | GI50 | 3.9 µM |
| Cc1cc(=O)oc2ccc(-c3cc(-c4ccc(Br)cc4)nc(N)n3)c(O)c12 | KB | cell growth or viability, MTT | – | 8 µg/mL, 72 h | inhibition | 2% |
| C[C@@H]1[C@H](O)[C@@H](C)/C=C/C=C/C=C/C=C/C=C/C=C/C=C/[C@H](O[C@@H]2O[C@H](C)[C@@H](O)[C@H](N)[C@@H]2O)C[C@@H]2O[C@](O)(C[C@@H](O)C[C@@H](O)[C@H](O)CC[C@@H](O)C[C@@H](O)CC(=O)O[C@H]1C)C[C@H](O)[C@H]2C(=O)O | Pichia kudriavzevii | microbial killing | ATCC6258 | – | MFC | 1.35 µM (≈ 1.25 µg/mL) |
| COc1ccc(-c2cc(-c3ccc4oc(=O)cc(C)c4c3O)nc(N)n2)cc1 | KB | cell growth or viability, MTT | – | 8 µg/mL, 72 h | inhibition | 0% |
| Clc1ccccc1C(c1ccccc1)(c1ccccc1)n1ccnc1 | Fusarium solani | microbial growth, disc diffusion | – | 20000 µg/mL | inhibition zone | 23 mm |
| CCCCCCCCCCCCCCN1CCN(CC(O)(Cn2cncn2)c2ccc(F)cc2F)CC1 (centres unmarked) | Pichia kudriavzevii | microbial growth, broth dilution | ATCC6258 | 48 h | MIC | 0.975 µg/mL (≈ 1.88 µM) |
| Cc1cc(=O)oc2ccc(-c3cc(-c4ccc(Cl)cc4)nc(N)n3)c(O)c12 | KB | cell growth or viability, MTT | – | 128 µg/mL, 72 h | inhibition | 60% |
